Compound activity deposited in PubChem by Broad Institute.
IDH1 R132H inh: IDH1 R132H (human) inhibition. O75874. hit rate 0.18% among 70,000. IDH1 R132H reductase, diaphorase/resazurin fluorescence, 60 min. inhibition, % at 10 µM; in the data active means inhibition above about 34%; inconclusive means no clear call, values can overlap the other calls; inactive means below about 11%
Target sequence (O75874 whole entry R132H): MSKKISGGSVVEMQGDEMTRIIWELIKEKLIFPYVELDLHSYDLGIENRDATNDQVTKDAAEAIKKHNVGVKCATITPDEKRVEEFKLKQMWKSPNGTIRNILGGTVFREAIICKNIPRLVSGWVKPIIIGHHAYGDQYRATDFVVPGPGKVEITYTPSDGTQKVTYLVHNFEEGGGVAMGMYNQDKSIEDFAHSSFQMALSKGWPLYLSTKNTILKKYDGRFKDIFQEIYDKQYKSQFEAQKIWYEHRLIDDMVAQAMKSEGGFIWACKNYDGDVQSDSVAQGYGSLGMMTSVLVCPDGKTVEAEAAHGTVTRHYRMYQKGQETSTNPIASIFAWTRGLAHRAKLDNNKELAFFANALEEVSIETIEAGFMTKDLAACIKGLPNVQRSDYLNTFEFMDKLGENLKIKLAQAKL
T cruzi growth-1: blocks T. cruzi growth in NIH3T3 culture; T. cruzi beta-gal in NIH3T3, GalScreen luminescence, 90 h; AID 624255; inhibition, % at 8.34 µM; hit rate 5.9% among 77,000;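 active means mean inhibition above about 93%, with at least 55% of replicates each passing it, limit read from the data, passing the limit was not always enough; inconclusive means only one of those two conditions holds; inactive means neither condition holds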
GASC1 inh: blocks human GASC-1 (KDM4C) demethylase activity | Q9H3R0 | GST-KDM4C 2-372, H3K9me3 peptide, LANCE TR-FRET | inhibition, % at 12.5 µM | hit rate 0.15% among 96,000 | AID 720574;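 active means mean replicate inhibition above about 25%, with at least 55% of replicates also reaching it, limit read from the data, passing the limit was not always enough; inconclusive means only one of those two conditions met; inactive means neither condition met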
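System: N-terminal GST-fused human GASC-1 (KDM4C) fragment, residues 2-372; amount: enzyme final amount 10 nM; incubation: reaction 30 min RT, detection step 1 h RT; medium: HEPES buffer, pH 7.5, plus ascorbate; technique: LANCE TR-FRET, Eu antibody, ULight-streptavidin, EDTA, ex 340 nm, em 618/671 nm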
Pf Dd2 growth: blocks growth of Plasmodium falciparum Dd2 parasites; hit rate 2.3% among 94,000; activity change, % at 10 µM; P. falciparum Dd2 growth, SYBR Green, 72 h; active compounds read low; AID 1159554; in the data active means activity change below about -80%; inconclusive means no clear call, values can overlap the other calls
T cruzi growth-2: inhibitors of T. cruzi proliferation; shares compounds with T cruzi growth-1; T. cruzi beta-gal in NIH3T3, GalScreen luminescence, 90 h; inhibition, % at 8.35 µM; hit rate 72% among 5,600;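 active means mean replicate inhibition above about 95% and at least 55% of replicates individually reaching it, limit read from the data; inconclusive means only one of the two criteria is met; inactive means neither criterion is met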
T cruzi growth-3: inhibitors of T. cruzi proliferation; shares compounds with T cruzi growth-1; hit rate 21% among 5,600; T. cruzi beta-gal in NIH3T3, GalScreen luminescence, 90 h; AID 651740; inhibition, % at 2.09 µM;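 active means mean inhibition above about 95%, with at least 55% of replicates also reaching it, limit read from the data; inconclusive means meets just one of the two conditions; inactive means meets neither condition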
3T3 cytotox: cytotoxicity in mouse NIH/3T3 fibroblasts; cytotoxicity (signal decrease), % at 8.35 µM; hit rate 14% among 5,600; NIH/3T3 viability, CellTiter-Glo ATP luminescence, 90 h; AID 651742; shares compounds with T cruzi growth-1;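 active means mean signal decrease across replicates above about 35% based on untreated-well scatter, with enough replicates individually passing, limit read from the data; inconclusive means no rule stated though some were filed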
3T3 cytotox 2: cytotoxicity in mouse NIH/3T3 fibroblasts; shares compounds with T cruzi growth-1; NIH/3T3 viability, CellTiter-Glo ATP luminescence, 90 h; inhibition, % at 24.9 µM; hit rate 56% among 5,600; AID 651744;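 active means mean loss of cell viability signal at or above a set limit, and enough replicates individually reaching it; inconclusive means meets only the mean limit or only the replicate share; inactive means meets neither condition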
A number is an active result; i = inactive; ? = inconclusive; nt = not tested or not shown. Rows were chosen to be rich in hits. Some 5.9% of all compounds tested hit in one or more screens of this group.

SMILES	IDH1 R132H inh	T cruzi growth-1	GASC1 inh	Pf Dd2 growth	T cruzi growth-2	T cruzi growth-3	3T3 cytotox	3T3 cytotox 2
C[C@H]1CCCCO[C@@H](CN(C)C(=O)Nc2ccc(C(F)(F)F)cc2)[C@@H](C)CN([C@@H](C)CO)C(=O)c2cc(NC(=O)Nc3ccc4c(c3)OCO4)ccc2O1	nt	121	i	i	105	109	i	i
O=C(Nc1cc(F)ccc1F)N1CCCCN2[C@H](CO)[C@H](c3ccc(-c4ccncc4)cc3)[C@@H]2C1	nt	i	i	i	nt	nt	nt	nt
CN(C)C(=O)[C@@H]1[C@@H](CO)[C@@H]2Cn3c(ccc(-c4ccccc4)c3=O)[C@H]1N2CC1CCCC1	nt	i	i	i	nt	nt	nt	nt
C[C@@H]1CCCCO[C@H](CN(C)C(=O)c2ccccc2)[C@@H](C)CN([C@H](C)CO)C(=O)c2cc(NC(=O)Nc3ccc4c(c3)OCO4)ccc2O1	nt	i	i	i	nt	nt	nt	nt
CNC[C@@H]1Oc2ccc(NC(=O)NC3CCCCC3)cc2CC(=O)N([C@H](C)CO)C[C@H]1C	i	119	i	i	i	i	i	i
Cc1cccc(-n2c(C)nnc2SCC(=O)Nc2ccc(Br)cc2Cl)c1	i	nt	nt	nt	nt	nt	nt	nt
C[C@@H]1CN([C@H](C)CO)C(=O)c2cc(NC(=O)Nc3cccc4ccccc34)ccc2O[C@@H](C)CCCCO[C@@H]1CN(C)Cc1ccccc1	i	nt	i	i	nt	nt	nt	nt
OC(COc1ccccc1Cl)Cn1nnc2ccccc21 (stereo not given)	i	nt	nt	nt	nt	nt	nt	nt
COc1cccc(CNC(=O)[C@H]2[C@H](CO)[C@H]3Cn4c(cccc4=O)[C@@H]2N3C(=O)C2CCCCC2)c1	nt	157.3	i	nt	i	i	i	i
O=S(=O)(c1ccc(F)cc1)N1CCCCN2[C@H](C1)[C@H](c1ccc(C#CC3CCCC3)cc1)[C@@H]2CO	nt	116	nt	i	97	i	i	54
COc1cc(/C=N/NC(=O)CCCCCCC(=O)Nc2ccccc2O)c(Br)cc1O	i	nt	nt	nt	nt	nt	nt	nt
CN(C)CCCNC(=O)C[C@@H]1CC[C@H]2[C@@H](COC[C@@H](O)CN2CC2CCCC2)O1	nt	i	i	nt	nt	nt	nt	nt
COc1ccccc1NC(=O)c1sc2ncn(CC(=O)Nc3ccccc3C)c(=O)c2c1C	i	nt	nt	nt	nt	nt	nt	nt
Cc1cc(C(=O)CSc2ncn[nH]2)c(C)n1-c1cc(F)ccc1F	i	nt	nt	nt	nt	nt	nt	nt
C[C@@H]1CN([C@@H](C)CO)C(=O)c2cc(NS(=O)(=O)c3ccccc3)ccc2O[C@@H]1CN(C)Cc1ccc(C(F)(F)F)cc1	i	i	i	i	nt	nt	nt	nt
O=C(Nc1ccccc1F)N1CCCCN2[C@H](C1)[C@H](c1ccc(C#Cc3ccccc3)cc1)[C@@H]2CO	nt	i	i	i	nt	nt	nt	nt
C[C@@H]1CN([C@H](C)CO)C(=O)c2cc(NS(=O)(=O)c3ccc(Cl)cc3)ccc2O[C@@H]1CN(C)Cc1ccc(-c2ccccc2)cc1	i	?	i	i	98.3	i	92.1	104.6
O=C(CSc1nc2ccc([N+](=O)[O-])cc2[nH]1)Nc1cc(C(F)(F)F)cc(C(F)(F)F)c1	i	nt	nt	nt	nt	nt	nt	nt
C[C@H](CO)N1C[C@H](C)[C@H](CN(C)Cc2ccc(-c3ccccc3)cc2)Oc2ccc(NS(=O)(=O)c3ccc(Cl)cc3)cc2C1=O	i	112.5	i	i	103.5	i	i	102.6
C[C@@H]1CCCCO[C@H](CN(C)S(=O)(=O)c2cccs2)[C@@H](C)CN([C@H](C)CO)C(=O)c2cc(NS(=O)(=O)c3ccc(Cl)cc3)ccc2O1	i	i	i	i	nt	nt	nt	nt
C[C@H]1CN([C@@H](C)CO)C(=O)c2ccccc2-c2ccccc2CO[C@H]1CN(C)S(=O)(=O)c1ccc(C(F)(F)F)cc1	nt	108	i	-81	105	i	i	i
Cc1ccc(-c2nnc3c4ccccc4c(C)nn23)cc1S(N)(=O)=O	i	nt	nt	nt	nt	nt	nt	nt
C[C@@H]1CN([C@H](C)CO)S(=O)(=O)c2ccc(C3=CCCCC3)cc2O[C@H]1CN(C)Cc1ccncc1	nt	118	i	i	i	99	67	104
C[C@H](CO)N1C[C@H](C)[C@H](CN(C)Cc2ccc(C(F)(F)F)cc2)Oc2ccc(NC(=O)Cc3cn(C)c4ccccc34)cc2CC1=O	i	101	i	i	107	i	i	?
O=C(OC[C@@]1(O)[C@H]2[C@H](O[C@@H]3O[C@H](CO)[C@@H](O)[C@H](O)[C@H]3O)OC=C[C@H]2[C@H](O)[C@H]1Cl)c1ccccc1	i	nt	nt	nt	nt	nt	nt	nt
SMILES	IDH1 R132H inh	T cruzi growth-1	GASC1 inh	Pf Dd2 growth	T cruzi growth-2	T cruzi growth-3	3T3 cytotox	3T3 cytotox 2
COc1ccc(NC(=O)N2CCCCN3[C@H](C2)[C@@H](c2ccc(C#Cc4ccccn4)cc2)[C@@H]3CO)cc1	nt	103	i	i	103	i	i	38
C[C@H](CO)N1C[C@H](C)[C@H](CN(C)CC2CC2)OCCCC[C@H](C)Oc2ccc(NC(=O)Nc3ccccc3)cc2C1=O	i	98	i	i	104	i	i	i
Cc1ccc(-c2ccc([C@H]3[C@H](CO)N4CCCCN(S(=O)(=O)c5cccc(C)c5)C[C@@H]34)cc2)cc1	nt	i	nt	i	nt	nt	nt	nt
COCCNC(=O)C[C@H]1CC[C@H]2[C@@H](COC[C@H](O)CN2Cc2cccc(-c3ccncc3)c2)O1	nt	i	i	i	nt	nt	nt	nt
O=C(CSc1n[nH]c(-c2ccc(Cl)cc2)n1)Nc1cccc(C(F)(F)F)c1	i	nt	nt	nt	nt	nt	nt	nt
CN(C)C(=O)c1ccc(-c2ccc([C@@H]3[C@@H](C#N)N(C(=O)C4CCOCC4)[C@H]3CO)cc2)cc1	nt	98	i	i	i	i	i	i
C[C@H]1CN([C@@H](C)CO)C(=O)c2cccc(NC(=O)c3ccncc3)c2O[C@@H]1CN(C)Cc1ccc2c(c1)OCO2	i	100	i	i	i	i	i	i
C[C@@H]1CCCCO[C@H](CN(C)Cc2ccc3c(c2)OCO3)[C@@H](C)CN([C@@H](C)CO)C(=O)c2cc(NS(=O)(=O)c3ccc(Cl)cc3)ccc2O1	nt	?	i	i	95	108	?	103
CC(C)NC(=O)N(C)C[C@@H]1OCCCC[C@H](C)Oc2ccc(NC(=O)Nc3ccc(C(F)(F)F)cc3)cc2C(=O)N([C@@H](C)CO)C[C@@H]1C	i	?	i	i	109	i	i	i
O=C(CN1CCOCC1)N1CCCCN2[C@@H](CO)[C@H](c3ccc(C#Cc4ccccc4)cc3)[C@@H]2C1	nt	i	i	i	nt	nt	nt	nt
COc1ccc(C#Cc2ccc([C@@H]3[C@H](CO)N4CCCCN(S(=O)(=O)c5ccccc5)C[C@@H]34)cc2)cc1	nt	i	i	i	nt	nt	nt	nt
O=C(C[C@@H]1CC[C@H]2[C@@H](COC[C@@H](O)CN2C(=O)c2ccncc2)O1)NCc1ccc(-c2ccccc2)cc1	nt	117	i	i	i	i	i	i
Cc1ccc(S(=O)(=O)Nc2ccc3c(c2)C(=O)N([C@H](C)CO)C[C@H](C)[C@@H](CN(C)Cc2ccc4c(c2)OCO4)OCCCC[C@H](C)O3)cc1	nt	102	i	i	108	i	i	84
